Active and inactive are the calls of the source. The rule behind the calls is not given here.
Assays:
[1] = Hepatic clearance in rat liver microsomes; format: ADME
Procedure, shortened: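 Predicted hepatic clearance calculated from intrinsic clearance in rat liver microsomes.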

[2] = molecular target: T1, G-protein coupled receptor 39 (Homo sapiens, UniProt O43194); test: Agonist activity at human GPR39 expressed in HEK293 cells by IP1 assay; format: functional, cell-based
T1 sequence (O43194 whole entry): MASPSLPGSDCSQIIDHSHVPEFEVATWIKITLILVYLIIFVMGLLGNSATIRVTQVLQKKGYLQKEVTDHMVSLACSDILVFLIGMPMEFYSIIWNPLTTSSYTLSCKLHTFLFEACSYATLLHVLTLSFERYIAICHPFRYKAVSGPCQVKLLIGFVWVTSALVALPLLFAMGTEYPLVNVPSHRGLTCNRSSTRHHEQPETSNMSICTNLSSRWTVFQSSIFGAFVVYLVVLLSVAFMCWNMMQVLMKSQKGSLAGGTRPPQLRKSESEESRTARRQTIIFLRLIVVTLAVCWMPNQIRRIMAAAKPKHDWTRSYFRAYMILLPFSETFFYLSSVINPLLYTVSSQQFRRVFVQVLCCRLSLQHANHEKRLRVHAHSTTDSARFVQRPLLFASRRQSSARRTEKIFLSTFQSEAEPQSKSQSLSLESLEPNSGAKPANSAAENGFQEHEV
Procedure, shortened: (§1)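 Gαq signalling read as inositol-1-phosphate (IP1) accumulation in HEK293 cells overexpressing human, mouse or rat GPR39. EC50 taken from an 11-point dose–response curve run in triplicate. Replicates range from 1 to 4, with standard deviation where available.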

[3] = molecular target: T2, G-protein coupled receptor 39 (Mus musculus, UniProt Q5U431); test: Agonist activity at mouse GPR39 expressed in HEK293 cells by IP1 assay; format: functional, cell-based; procedure, shortened: as §1
T2 sequence (Q5U431 whole entry): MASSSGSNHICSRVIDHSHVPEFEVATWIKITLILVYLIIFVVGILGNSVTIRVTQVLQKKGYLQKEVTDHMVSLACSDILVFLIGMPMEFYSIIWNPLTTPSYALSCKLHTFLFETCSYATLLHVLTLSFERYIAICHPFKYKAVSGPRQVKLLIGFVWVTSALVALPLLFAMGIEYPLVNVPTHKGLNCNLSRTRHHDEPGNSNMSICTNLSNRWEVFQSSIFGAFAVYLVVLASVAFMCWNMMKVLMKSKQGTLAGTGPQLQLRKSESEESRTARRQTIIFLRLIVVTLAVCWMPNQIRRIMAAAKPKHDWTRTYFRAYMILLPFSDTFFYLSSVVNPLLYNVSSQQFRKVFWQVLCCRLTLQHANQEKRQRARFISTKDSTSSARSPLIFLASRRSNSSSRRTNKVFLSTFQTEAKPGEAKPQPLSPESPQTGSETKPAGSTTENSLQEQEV

Protein Gpr39 [4] = molecular target: T3, Protein Gpr39 (Rattus norvegicus, UniProt A6QR73); test: Agonist activity at rat GPR39 expressed in HEK293 cells by IP1 assay; format: functional, cell-based; procedure, shortened: as §1
T3 sequence (A6QR73 whole entry): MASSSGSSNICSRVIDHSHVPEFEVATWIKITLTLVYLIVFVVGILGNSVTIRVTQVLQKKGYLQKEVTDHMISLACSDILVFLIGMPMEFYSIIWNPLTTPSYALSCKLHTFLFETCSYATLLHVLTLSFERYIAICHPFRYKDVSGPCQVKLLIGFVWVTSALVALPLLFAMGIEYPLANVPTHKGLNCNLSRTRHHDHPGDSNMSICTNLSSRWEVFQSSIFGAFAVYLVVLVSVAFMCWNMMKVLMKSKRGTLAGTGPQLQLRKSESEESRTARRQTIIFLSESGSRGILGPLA

[5] = molecular target: T1, G-protein coupled receptor 39; test: Agonist activity at human GPR39 expressed in HEK293 cells by cAMP assay; format: functional, cell-based
Procedure, shortened: (§2)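 cAMP accumulation (Gαs signalling) in HEK293 cells overexpressing human GPR39. Dose–response curve run in triplicate, 1–16 replicates. EC50 derived from the curve. Percent efficacy is expressed relative to the cAMP response to 25 μM forskolin.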

[6] = molecular target: T4, G-protein coupled receptor 39 (Homo sapiens) (UniProt O43194); test: Agonist activity at human GPR39 expressed in HEK293 cells by cAMP assay relative to forskolin; format: functional, cell-based; procedure, shortened: as §2
T4 sequence (whole entry): T1 sequence (O43194 whole entry)

[7] = Induction of GLP1 secretion in mouse STC1 cells incubated for 2 hrs by fluorescent bead based ELISA method; format: functional, cell-based; details: STC-1, 2 h
Procedure, shortened: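 Mouse enteroendocrine STC-1 cells, which express endogenous GPR39, were assayed for GLP-1 secretion over a dose–response run in triplicate. Maximal activity is expressed as fold increase in GLP-1 over the DMSO control.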

[8] = Protection against cytokine-induced cell death in rat INS-1E cells assessed as caspase 3/7 activity; format: functional, cell-based
Procedure, shortened: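 Rat insulinoma INS-1E cells (beta-cell phenotype) were treated with cytokines to induce cell death. Caspase 3/7 activity was the read-out. Dose–response run in triplicate.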

[9] = molecular target: T4, G-protein coupled receptor 39 (Homo sapiens); test: Agonist activity at human GPR39 expressed in HEK293 cells in presence of sub-EC50 dose of zinc chloride by IP1 assay; format: functional, cell-based
[10] = Clearance in Sprague-Dawley rat at 1 mg/kg, iv administered as single dose; format: ADME, organism-based; set-up: dose 1 mg/kg, route intravenous; details: in vivo
Procedure, shortened: (§3)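 Sprague–Dawley rats received a single iv dose of 1 mg/kg, with clearance measured, or an oral dose of 3 mg/kg, with bioavailability (F) measured.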

[11] = Oral bioavailability in Sprague-Dawley rat at 3 mg/kg; format: ADME, organism-based; details: in vivo; procedure, shortened: as §3
[12] = molecular target: T1, G-protein coupled receptor 39; test: Agonist activity at human GPR39 by IP1 assay; format: functional; procedure, shortened: as §1
Protein Gpr39 [13] = molecular target: T3, Protein Gpr39; test: Agonist activity at rat GPR39 by IP1 assay; format: functional; procedure, shortened: as §1
[14] = molecular target: T2, G-protein coupled receptor 39; test: Agonist activity at mouse GPR39 by IP1 assay; format: functional; procedure, shortened: as §1
[15] = Clearance in Sprague-Dawley rat at 2 mg/kg, iv administered as single dose; format: ADME, organism-based; set-up: dose 2 mg/kg, route intravenous; details: in vivo
Procedure, shortened: (§4)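 Sprague–Dawley rats received a single iv dose of 2 mg/kg or an oral dose of 5 mg/kg. Vehicle was 10% NMP, 30% PEG200 and 5% Solutol in water. Clearance was taken from the iv arm and bioavailability from the oral arm.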

[16] = Oral bioavailability in Sprague-Dawley rat at 5 mg/kg; format: ADME, organism-based; details: in vivo; procedure, shortened: as §4
[17] = Permeability from apical to basolateral side in human Caco2 cells; format: ADME, cell-based; details: Caco-2, read-out: permeability
Mus musculus = test: Increase in GLP1 level in C57BL/6 mouse at 30 mg/kg, po concurrently dosed with 3 mg/kg, po DPP4 inhibitor PKF275-055 followed by glucose challenge after 1 hr post drug dose; format: functional
Procedure, shortened: (§5)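 Male C57BL/6 mice were dosed orally with compound together with a DPP-IV inhibitor. After 1 h they were challenged with oral glucose at 3 g/kg. Active GLP-1 and plasma exposure were measured 30 min later. One-way ANOVA with Dunnett's post-test against the vehicle group.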

[18] = Plasma concentration in C57BL/6 mouse at 30 mg/kg, po concurrently dosed with 3 mg/kg, po DPP4 inhibitor PKF275-055 followed by glucose challenge after 1 hr post drug dose; format: ADME, organism-based; procedure, shortened: as §5
[19] = Aqueous solubility at pH 6.8; format: physicochemical

SMILES | CLhep predicted [1] | EC50 [2] | EC50 [3] | also measured
CNc1nc(NCc2ccc(NC(C)=O)cc2)cc(-c2ccccn2)n1 | 35.9 mL/min/kg | 5 nM | 2 nM | EC50 (Protein Gpr39 [4]): 2 nM; EC50 [5]: 550 nM; Efficacy [6]: 48%; EC50 [7]: 4400 nM; EC50 [8]: 1200 nM
O=S(=O)(NC[C@H]1CC[C@H](CNc2cc(-c3ccccn3)nc(NCC3CC3)n2)CC1)c1ccc(F)cc1 |  |  |  | Activity [9]: Active
CNc1nc(NCc2ccc(S(C)(=O)=O)cc2)cc(-c2ccccn2)n1 | 34.1 mL/min/kg | 36 nM | 185 nM | clearance [10]: 18 mL/min/kg; bioavailability [11]: 45%
Cc1nc(NCc2ccc(Cl)cc2)cc(-c2ccccn2)n1 | > 52.3 mL/min/kg | 81 nM | 17 nM | 
O=S(=O)(NC[C@H]1CC[C@H](CNc2cc(-c3ccccn3)nc(NC3CC3)n2)CC1)c1cccc(F)c1 |  |  |  | EC50 [12]: 11 nM; EC50 (Protein Gpr39 [13]): 1 nM; EC50 [14]: 3 nM; clearance [15]: 42 mL/min/kg; bioavailability [16]: 25%
CNc1nc(NCc2ccc(Cl)cc2Cl)cc(-c2ccccn2)n1 | > 52.3 mL/min/kg | 0.8 nM | 0.5 nM | 
FC(F)(F)CNc1nc(NCc2ccc(Cl)cc2)cc(-c2ccccn2)n1 | > 52.3 mL/min/kg | 60 nM | 1 nM | 
CNc1nc(NCc2ccc(NC(C)=O)cc2F)cc(-c2ccccn2)n1 | 25.9 mL/min/kg | 1 nM |  | EC50 (Protein Gpr39 [4]): 0.6 nM; EC50 [5]: 350 nM; Efficacy [6]: 55%; EC50 [7]: 200 nM; EC50 [8]: 40 nM
c1ccc(-c2cc(NCC3CC3)ncn2)nc1 |  | 22000 nM | 10000 nM | 
CNc1nc(NCc2ccc(Cl)cc2)cc(-c2ccccn2)n1 |  | 15 nM | 3 nM | 
CNc1nc(NCC(C)(C)C)cc(-c2ccccn2)n1 |  | 73 nM | 365 nM | 
CN(C)c1nc(NCC2CC2)cc(-c2ccccn2)n1 |  | > 25000 nM | 6720 nM | 
CNc1nc(NCc2ccc(NS(C)(=O)=O)cc2)cc(-c2ccccn2)n1 | 33.6 mL/min/kg | 3 nM | 8 nM | EC50 (Protein Gpr39 [4]): 3 nM; EC50 [5]: 180 nM; Efficacy [6]: 55%; EC50 [7]: 1300 nM; EC50 [8]: 400 nM; Papp A→B [17]: 6.9 ×10⁻⁶ cm/s; fold change (FC) (Mus musculus): <2; concentration at 1 h [18]: 2000 nM
COCCNc1nc(NCC2CC2)cc(-c2ccccn2)n1 |  | 2200 nM | 10000 nM | 
CNc1nc(NCc2ccc(OC(F)(F)F)cc2)cc(-c2ccccn2)n1 | > 52.3 mL/min/kg | 13 nM | 7 nM | 
CNC(=O)c1ccc(CNc2cc(-c3ccccn3)nc(NC)n2)cc1 | 31.9 mL/min/kg | 30 nM | 8 nM | 
CNc1nc(NCc2ccncc2)cc(-c2ccccn2)n1 |  | 87 nM | 304 nM | 
O=S(=O)(NC[C@H]1CC[C@H](CNc2nc(NC3CC3)cc(-c3ccccn3)n2)CC1)c1cccc(F)c1 | 51.2 mL/min/kg |  |  | solubility [19]: < 5 µM; EC50 [12]: 202 nM; EC50 (Protein Gpr39 [13]): 12 nM; EC50 [14]: 4 nM
CNc1nc(Nc2ccc(N(C)C(C)=O)cc2)cc(-c2ccccn2)n1 |  | 1180 nM | 2610 nM | 
CNc1nc(NCC2CCCCC2)cc(-c2ccccn2)n1 |  | 11 nM | 10 nM | 
CNc1nc(NC2(c3ccc(Cl)cc3)CCC2)cc(-c2ccccn2)n1 | > 52.3 mL/min/kg | 25 nM | 34 nM | 
[Cl-].[Cl-].[Zn+2] [ZINC CHLORIDE] |  |  |  | EC50 (Protein Gpr39 [4]): 4040 nM; EC50 [5]: 3600 nM; Efficacy [6]: 48%
FC(F)(F)Oc1ccc(CNc2nc(NCC3CC3)cc(-c3ccccn3)n2)cc1 |  | 600 nM | 22 nM | 
CC(C)(C)CNc1nc(NCC2CC2)cc(-c2ccccn2)n1 |  | 5000 nM | 1500 nM | 
CNc1nc(NCC2CC2)cc(-c2ccccn2)n1 |  | 164 nM | 115 nM | 
